Values after ≈ are worked out from the molar mass of the structure shown. Square brackets hold non-standard residues; d marks the D form. Peptide text beside a SMILES is read from it. Nphe = O=C(O)CNCc1ccccc1; Nlys = NCCCCNCC(=O)O
Assays:
Escherichia coli [1] = assay: Antibacterial activity against Escherichia coli ATCC 25922 after 16 to 20 hrs by broth microdilution assay; type: functional
Klebsiella pneumoniae [2] = assay: Antibacterial activity against multidrug resistant KPC producing Klebsiella pneumoniae isolate after 16 to 20 hrs by broth microdilution assay; type: functional
Staphylococcus aureus = assay: Antibacterial activity against methicillin-resistant Staphylococcus aureus isolate after 16 to 20 hrs by broth microdilution assay; type: functional
Escherichia coli [3] = assay: Antibacterial activity against multidrug resistant NDM-1 producing Escherichia coli isolate after 16 to 20 hrs by broth microdilution assay; type: functional
[4] = Hemolytic activity against human RBCs after 1 hr by spectrophotometry; type: ADME, cell-based; conditions: erythrocyte
In short: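 Freshly drawn human erythrocytes washed in TBS (pH 7.2, 10 mM Tris, 150 mM NaCl), 1% v/v suspension mixed with 2-fold serial dilutions (1−128 μM) in water; 1 h at 37 °C. After pelleting, supernatant diluted 1:1 with water and hemoglobin read at OD 405 nm. Melittin (400 μg/mL) = 100%, TBS = 0%. Value is the lowest concentration giving ≥10% lysis.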

Escherichia coli [5] = assay: Antibacterial activity against multidrug resistant Amp-C producing Escherichia coli isolate after 16 to 20 hrs by broth microdilution assay; type: functional
HeLa = assay: Cytotoxicity against human HeLa cells assessed as growth inhibition after 1 hr; type: cell-based
In short: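 HeLa cells seeded at 9000 per well, cultured 24 h; at 80−100% confluency washed with HBSS and exposed 1 h (37 °C, 50 rpm) to 2-fold serial dilutions in EMEM. After washing, MTS/PMS (240/2.4 μg/mL) in HBSS added for 1.5 h; formazan read at 492 nm. 0.2% SDS = 0%, EMEM alone = 100%. Test range 1−128 or 8−1024 μM; IC50 reported.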

Escherichia coli [6] = assay: Antibacterial activity against multidrug resistant ESBL producing Escherichia coli isolate after 16 to 20 hrs by broth microdilution assay; type: functional
Klebsiella pneumoniae [7] = assay: Antibacterial activity against multidrug resistant NDM-1 producing Klebsiella pneumoniae isolate after 16 to 20 hrs by broth microdilution assay; type: functional
[8] = Therapeutic index, ratio of HC10 for human erythrocyte cells to MIC for multidrug resistant bacterial strains; conditions: read-out: TI
In short: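 TI = hemolytic activity divided by median of MIC values. Hemolysis: washed fresh human RBCs (1% v/v in TBS, pH 7.2) with 2-fold oligomer dilutions (1–128 μM), 37 °C, 1 h; supernatant OD 405 nm; melittin 400 μg/mL = 100%, TBS = 0%. HA = concentration giving ≥10% lysis. MICs by broth microdilution, 35 °C, 16–20 h.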

[9] = Proteolytic stability of compound in presence of Pronase by reverse phase HPLC analysis; type: ADME
In short: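 Oligomer (2 mg/mL solution, 250 μL) incubated with Pronase (1.0 mg/mL solution, 50 μL) in 10 mM Tris pH 7.5 (1.2 mL); enzyme activity first confirmed on Nα-benzoyl arginine. Degradation followed by analytical reverse-phase HPLC (10−60% B) at 6, 12, 18 and 50 h; degradation product identified by HRMS.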

Row | Compound | MIC (Escherichia coli [1]) [µM] | MIC (Klebsiella pneumoniae [2]) [µM] | MIC (Staphylococcus aureus) [µM] | MIC (Escherichia coli [3]) [µM] | HC10 [4] [µM] | MIC (Escherichia coli [5]) [µM] | IC50 (HeLa) [µM] | MIC (Escherichia coli [6]) [µM] | MIC (Klebsiella pneumoniae [7]) [µM] | selectivity ratio [8] | Stability [9]
1 | CC(=O)N[C@H](CCCCN)C(=O)N[C@H](Cc1ccccc1)C(=O)N[C@H](CCCCN)C(=O)N[C@H](Cc1ccccc1)C(=O)N[C@H](CCCCN)C(=O)N[C@H](Cc1ccccc1)C(=O)N[C@H](CCCCN)C(=O)N[C@H](Cc1ccccc1)C(=O)N[C@H](CCCCN)C(=O)N[C@H](Cc1ccccc1)C(=O)N[C@H](CCCCN)C(=O)N[C@H](Cc1ccccc1)C(=O)N[C@H](CCCCN)C(=O)N[C@H](Cc1ccccc1)C(=O)N[C@H](CCCCN)C(=O)N[C@H](Cc1ccccc1)C(N)=O | 128 (≈ 290 µg/mL) | 256 (≈ 579 µg/mL) | 16 (≈ 36.2 µg/mL) | 128 (≈ 290 µg/mL) | < 1 | 256 (≈ 579 µg/mL) | 18.1 | 256 (≈ 579 µg/mL) | 256 (≈ 579 µg/mL) | < 0.008 | Stable
2 | CC(=O)N[C@@H](CCCCN)CC(=O)N[C@H](CC(=O)N[C@@H](CCCCN)CC(=O)N[C@H](CC(=O)N[C@@H](CCCCN)CC(=O)N[C@H](CC(=O)N[C@@H](CCCCN)CC(=O)N[C@H](CC(=O)N[C@@H](CCCCN)CC(=O)N[C@H](CC(=O)N[C@@H](CCCCN)CC(=O)N[C@H](CC(=O)N[C@@H](CCCCN)CC(=O)N[C@H](CC(=O)N[C@@H](CCCCN)CC(=O)N[C@H](CC(N)=O)Cc1ccccc1)Cc1ccccc1)Cc1ccccc1)Cc1ccccc1)Cc1ccccc1)Cc1ccccc1)Cc1ccccc1)Cc1ccccc1 | 16 (≈ 39.8 µg/mL) | 32 (≈ 79.6 µg/mL) | 16 (≈ 39.8 µg/mL) | 32 (≈ 79.6 µg/mL) | 128 | 32 (≈ 79.6 µg/mL) | 31 | 32 (≈ 79.6 µg/mL) | 32 (≈ 79.6 µg/mL) | 4 | Stable
3 | CC(=O)N[C@@H](CCCCN)CC(=O)N[C@@H](Cc1ccccc1)C(=O)N[C@@H](CCCCN)CC(=O)N[C@@H](Cc1ccccc1)C(=O)N[C@@H](CCCCN)CC(=O)N[C@@H](Cc1ccccc1)C(=O)N[C@@H](CCCCN)CC(=O)N[C@@H](Cc1ccccc1)C(=O)N[C@@H](CCCCN)CC(=O)N[C@@H](Cc1ccccc1)C(=O)N[C@@H](CCCCN)CC(=O)N[C@@H](Cc1ccccc1)C(=O)N[C@@H](CCCCN)CC(=O)N[C@@H](Cc1ccccc1)C(=O)N[C@@H](CCCCN)CC(=O)N[C@@H](Cc1ccccc1)C(N)=O | 8 (≈ 19 µg/mL) | 128 (≈ 304 µg/mL) | 256 (≈ 608 µg/mL) | 4 (≈ 9.5 µg/mL) | 64 | 16 (≈ 38 µg/mL) | 133 | 8 (≈ 19 µg/mL) | 256 (≈ 608 µg/mL) | 8 | Stable
4 | CC(=O)N[C@@H](CCCCN)C(=O)N(CCC(=O)N[C@@H](CCCCN)C(=O)N(CCC(=O)N[C@@H](CCCCN)C(=O)N(CCC(=O)N[C@@H](CCCCN)C(=O)N(CCC(=O)N[C@@H](CCCCN)C(=O)N(CCC(=O)N[C@@H](CCCCN)C(=O)N(CCC(=O)N[C@@H](CCCCN)C(=O)N(CCC(=O)N[C@@H](CCCCN)C(=O)N(CCC(N)=O)Cc1ccccc1)Cc1ccccc1)Cc1ccccc1)Cc1ccccc1)Cc1ccccc1)Cc1ccccc1)Cc1ccccc1)Cc1ccccc1 | 8 (≈ 19 µg/mL) | 128 (≈ 304 µg/mL) | > 256 | 4 (≈ 9.5 µg/mL) | > 128 | 8 (≈ 19 µg/mL) | 25.9 | 4 (≈ 9.5 µg/mL) | 256 (≈ 608 µg/mL) | > 21 | Stable
5 | CC(=O)N[C@@H](CCCCN)C(=O)N(CC(=O)N[C@@H](CCCCN)C(=O)N(CC(=O)N[C@@H](CCCCN)C(=O)N(CC(=O)N[C@@H](CCCCN)C(=O)N(CC(=O)N[C@@H](CCCCN)C(=O)N(CC(=O)N[C@@H](CCCCN)C(=O)N(CC(=O)N[C@@H](CCCCN)C(=O)N(CC(=O)N[C@@H](CCCCN)C(=O)N(CC(N)=O)Cc1ccccc1)Cc1ccccc1)Cc1ccccc1)Cc1ccccc1)Cc1ccccc1)Cc1ccccc1)Cc1ccccc1)Cc1ccccc1 (Ac-K[Nphe]K[Nphe]K[Nphe]K[Nphe]K[Nphe]K[Nphe]K[Nphe]K[Nphe]-NH2) | 4 (≈ 9.05 µg/mL) | 128 (≈ 290 µg/mL) | 256 (≈ 579 µg/mL) | 2 (≈ 4.52 µg/mL) | > 128 | 8 (≈ 18.1 µg/mL) | 101 | 8 (≈ 18.1 µg/mL) | 128 (≈ 290 µg/mL) | > 21 | Stable
6 | CO/N=C(\C(=O)N[C@@H]1C(=O)N2C(C(=O)O)=C(COC(C)=O)CS[C@H]12)c1csc(N)n1 [CEFOTAXIME] | < 0.1 | > 134 | 34 (≈ 15.5 µg/mL) | > 134 | – | 2.1 (≈ 0.956 µg/mL) | – | > 134 | > 134 | – | –
7 | CC(=O)N(CCCCN)CC(=O)N(CC(=O)N(CCCCN)CC(=O)N(CC(=O)N(CCCCN)CC(=O)N(CC(=O)N(CCCCN)CC(=O)N(CC(=O)N(CCCCN)CC(=O)N(CC(=O)N(CCCCN)CC(=O)N(CC(=O)N(CCCCN)CC(=O)N(CC(=O)N(CCCCN)CC(=O)N(CC(N)=O)Cc1ccccc1)Cc1ccccc1)Cc1ccccc1)Cc1ccccc1)Cc1ccccc1)Cc1ccccc1)Cc1ccccc1)Cc1ccccc1 (Ac-[Nlys][Nphe][Nlys][Nphe][Nlys][Nphe][Nlys][Nphe][Nlys][Nphe][Nlys][Nphe][Nlys][Nphe][Nlys][Nphe]-NH2) | 32 (≈ 72.4 µg/mL) | 256 (≈ 579 µg/mL) | 256 (≈ 579 µg/mL) | 32 (≈ 72.4 µg/mL) | > 128 | 32 (≈ 72.4 µg/mL) | 194 | 64 (≈ 145 µg/mL) | 256 (≈ 579 µg/mL) | > 4 | Stable
8 | CC(=O)N(CCCCN)CC(=O)N[C@@H](Cc1ccccc1)C(=O)N(CCCCN)CC(=O)N[C@@H](Cc1ccccc1)C(=O)N(CCCCN)CC(=O)N[C@@H](Cc1ccccc1)C(=O)N(CCCCN)CC(=O)N[C@@H](Cc1ccccc1)C(=O)N(CCCCN)CC(=O)N[C@@H](Cc1ccccc1)C(=O)N(CCCCN)CC(=O)N[C@@H](Cc1ccccc1)C(=O)N(CCCCN)CC(=O)N[C@@H](Cc1ccccc1)C(=O)N(CCCCN)CC(=O)N[C@@H](Cc1ccccc1)C(N)=O (Ac-[Nlys]F[Nlys]F[Nlys]F[Nlys]F[Nlys]F[Nlys]F[Nlys]F[Nlys]F-NH2) | 16 (≈ 36.2 µg/mL) | 256 (≈ 579 µg/mL) | > 256 | 32 (≈ 72.4 µg/mL) | > 128 | 32 (≈ 72.4 µg/mL) | 267 | 16 (≈ 36.2 µg/mL) | 256 (≈ 579 µg/mL) | > 5 | –
9 | GENTAMICIN | 1.7 | > 111 | 56 | > 111 | – | 6.9 | – | > 111 | 111 | – | –
10 | CC(=O)N(CCCCN)CCC(=O)N[C@@H](Cc1ccccc1)C(=O)N(CCCCN)CCC(=O)N[C@@H](Cc1ccccc1)C(=O)N(CCCCN)CCC(=O)N[C@@H](Cc1ccccc1)C(=O)N(CCCCN)CCC(=O)N[C@@H](Cc1ccccc1)C(=O)N(CCCCN)CCC(=O)N[C@@H](Cc1ccccc1)C(=O)N(CCCCN)CCC(=O)N[C@@H](Cc1ccccc1)C(=O)N(CCCCN)CCC(=O)N[C@@H](Cc1ccccc1)C(=O)N(CCCCN)CCC(=O)N[C@@H](Cc1ccccc1)C(N)=O | 8 (≈ 19 µg/mL) | 64 (≈ 152 µg/mL) | 256 (≈ 608 µg/mL) | 2 (≈ 4.75 µg/mL) | > 128 | 16 (≈ 38 µg/mL) | 62.6 | 16 (≈ 38 µg/mL) | 256 (≈ 608 µg/mL) | > 11 | Stable
11 | CC(=O)N[C@@H](CCCCN)C(=O)N[C@@H](Cc1ccccc1)C(=O)N[C@@H](CCCCN)C(=O)N[C@@H](Cc1ccccc1)C(=O)N[C@@H](CCCCN)C(=O)N[C@@H](Cc1ccccc1)C(=O)N[C@@H](CCCCN)C(=O)N[C@@H](Cc1ccccc1)C(=O)N[C@@H](CCCCN)C(=O)N[C@@H](Cc1ccccc1)C(=O)N[C@@H](CCCCN)C(=O)N[C@@H](Cc1ccccc1)C(=O)N[C@@H](CCCCN)C(=O)N[C@@H](Cc1ccccc1)C(=O)N[C@@H](CCCCN)C(=O)N[C@@H](Cc1ccccc1)C(N)=O | > 256 | > 256 | 16 (≈ 36.2 µg/mL) | 128 (≈ 290 µg/mL) | < 1 | > 256 | 19.6 | > 256 | > 256 | < 0.004 | Unstable
12 | O=C(O)c1cn(C2CC2)c2cc(N3CCNCC3)c(F)cc2c1=O [CIPROFLOXACIN] | < 0.1 | – | 19 (≈ 6.3 µg/mL) | – | – | – | – | – | – | – | –

From ChEMBL document CHEMBL2169776, “Antimicrobial activity of peptidomimetics against multidrug-resistant Escherichia coli: a comparative study of different backbones” (J Med Chem, 2012)
